Assay results published in ChEMBL document CHEMBL5029146, “Single Diastereomers of the Clinical Anticancer ProTide Agents NUC-1031 and NUC-3373 Preferentially Target Cancer Stem Cells In Vitro” (J Med Chem, 2021).
Calls of active or inactive are those of the source. The calls are words filed in the database; no cut-off is given here.

Key:
MDA-MB-231 = experiment: Cytotoxicity against human MDA-MB-231 cells incubated for 72 hrs by flow cytometry using Annexin V/7-AAD assay; type: functional; settings: read-out: LC50 (the source's name)
In short: (§1)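 Cell suspensions from confluent flasks (10^5 cells per well) exposed 72 h at 37°C, humidified 5% CO2, to compound over experimentally set concentration ranges, with drug-free controls. Cells harvested by centrifugation, Annexin V/7-AAD flow cytometry. Triplicate experiments; LC50 by non-linear regression of sigmoidal dose-response curves, mean ± SEM.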

[1] = Metabolic stability in cryopreserved human hepatocytes assessed as half life at 1 uM for 60 mins by HPLC-MS/MS analysis; type: ADME, cell-based, Hepatocyte; settings: for t1/2: hepatocytes, 1 h, 1 µM
In short: (§2)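 Pooled cryopreserved human hepatocytes thawed, washed and resuspended in Krebs-Henseleit buffer pH 7.3. Compound at 1 μM final, incubated 0 and 60 min at 37°C/5% CO2. Quenched with acetonitrile, centrifuged; supernatant analysed by HPLC-MS/MS.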

SW-620 [2] = experiment: Cytotoxicity against human SW-620 cells assessed as cell death incubated for 72 hrs by MTS assay; type: functional; settings: read-out: LC50 (the source's name)
In short: (§3)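 Contracted MTS viability test (BxPC-3, MIA PaCa-2, HT-29, SW620), cells plated the day before dosing. 72 h exposure to 9 serial 3.16-fold dilutions, highest 198 μM, then MTS for 4 h at 37°C and absorbance read. Run in duplicate; LC50 (concentration giving 50% cell death) taken from curve fit as mean.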

KG-1a [3] = experiment: Cytotoxicity against human KG-1a cells assessed as cell death incubated for 72 hrs by flow cytometry based Annexin V/7-AAD assay; type: functional; in short: as §1
HCT-116 = experiment: Cytotoxicity against human HCT-116 cells assessed as cell death incubated for 72 hrs by flow cytometry based Annexin V/7-AAD assay; type: functional; settings: read-out: LC50 (the source's name); in short: as §1
[4] = Metabolic stability in cryopreserved human hepatocytes assessed as parent compound remaining at 1 uM for 60 mins by HPLC-MS/MS analysis; type: ADME, cell-based, Hepatocyte; in short: as §2
[5] = Stability in human plasma assessed as half life; type: ADME, cell-free; settings: time <=24 hrs
HT-29 [6] = experiment: Cytotoxicity against human HT-29 cells assessed as cell death incubated for 72 hrs by flow cytometry based Annexin V/7-AAD assay; type: functional; settings: read-out: LC50 (the source's name); in short: as §1
KG-1a [7] = experiment: Potency index, ratio of FUDR LC50 to test compound LC50 for human KG-1a cells incubated for 72 hrs by flow cytometry using Annexin V/7-AAD assay; type: functional
In short: (§4)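 Annexin V/7-AAD flow cytometry after 72 h exposure at 37°C, 5% CO2, drug-free controls included, triplicate. LC50 by non-linear regression. Index is reference nucleoside LC50 (5-FU for HT-29, FUDR for KG1a) divided by test compound LC50.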

KG-1a [8] = experiment: Cytotoxicity against human KG-1a cells assessed as reduction in leukemic stem cells fraction at >= 0.07 uM after 48 hrs by FACS assay; type: functional, cell-based; settings: dose microM >=0.07, time 48.0 hrs
In short: (§5)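 KG1a AML cells were kept in RPMI with 20% foetal calf serum and penicillin/streptomycin, then exposed to a wide concentration range of each nucleoside or ProTide. Cells were stained with anti-CD34 (FITC) and anti-CD38 (PE) and read by flow cytometry. The CD34⁺/CD38⁻ stem-cell subset was expressed as a percentage of viable cells. Results are the mean ±SEM of five independent experiments.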

MIA PaCa-2 = experiment: Cytotoxicity against human MIA PaCa-2 cells assessed as cell death incubated for 72 hrs by MTS assay; type: functional; settings: read-out: LC50 (the source's name); in short: as §3
[9] = Prodrug activation assessed as carboxypeptidase Y-mediated metabolite C release measured upto 120 mins by NMR analysis; type: ADME; settings: saccharomyces cerevisiae, 2 h
In short: (§6)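 ProTide (3.5 mg) in acetone-d6 with Trizma buffer pH 7.6. Control 31P NMR taken, then carboxypeptidase Y (0.1 mg in Trizma) added. 31P NMR spectra (202 MHz, 25°C) collected with 64 scans every 7 min. Parent and metabolite A/C fractions followed by peak integration over time.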

BXPC-3 = experiment: Cytotoxicity against human BXPC-3 cells assessed as cell death incubated for 72 hrs by MTS assay; type: functional; settings: read-out: LC50 (the source's name); in short: as §3
KG-1a [10] = experiment: Cytotoxicity against human KG-1a cells assessed as reduction in leukemic stem cells fraction >= 0.25 uM measured after 48 hrs by FACS assay; type: functional, cell-based; settings: dose microM >=0.25, time 48.0 hrs
LNCaP = experiment: Cytotoxicity against human LNCaP cells assessed as cell death incubated for 72 hrs by flow cytometry based Annexin V/7-AAD assay; type: functional; settings: read-out: LC50 (the source's name); in short: as §1
[11] = Prodrug activation assessed as carboxypeptidase Y-mediated metabolite A release measured upto 120 mins by NMR analysis; type: ADME; settings: saccharomyces cerevisiae, 2 h; in short: as §6
KG-1a [12] = experiment: Cytotoxicity against human KG-1a cells assessed as reduction in leukemic stem cells fraction up to 5 uM measured after 48 hrs by FACS assay; type: functional, cell-based; settings: dose microM <=5, time 48.0 hrs
[13] = Prodrug activation assessed as carboxypeptidase Y-mediated metabolism by measuring compound remaining within 10 mins by NMR analysis; type: ADME; settings: saccharomyces cerevisiae; in short: as §6
SW-620 [14] = experiment: Potency index, ratio of 5-FU LC50 to test compound LC50 for human SW-620 cells incubated for 72 hrs by MTS assay; type: functional
In short: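 SW620 MTS assay: 72 h exposure to 9 serial 3.16-fold dilutions from 198 μM, MTS 4 h at 37°C, absorbance read, duplicate. LC50 from curve fit; index is 5-FU LC50 divided by test compound LC50.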

HT-29 [15] = experiment: Potency index, ratio of 5-FU LC50 to test compound LC50 for human HT-29 cells for 72 hrs by flow cytometry using Annexin V/7-AAD assay; type: functional; in short: as §4
[16] = Prodrug activation assessed as carboxypeptidase Y-mediated metabolite A release measured within 10 mins by NMR analysis; type: ADME; settings: saccharomyces cerevisiae; in short: as §6
KG-1a [17] = experiment: Cytotoxicity against human KG-1a cells assessed as viable cells at 0.5 uM for 48 hrs by FITC-PE analysis (reference value: 3.9%); type: functional; in short: as §5
[18] = Drug uptake in human KG-1a cell bulk tumor fraction assessed as intracellular accumulation at 1 uM treated for 1 hr by mass spectrometry analysis; type: ADME
In short: (§7)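 KG1a cells (5×10^6, DMEM + 10% FCS) exposed to 1 μM compound for 1 h, harvested, then FACS-sorted into CD34+/CD38− LSC and CD34+/CD38+ bulk fractions. Pellets lysed; intracellular triphosphate quantified by mass spectrometry against a nucleoside standard curve. Five independent experiments in triplicate, mean ± SEM.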

KG-1a [19] = experiment: Cytotoxicity against human KG-1a cells assessed as viable cells at 0.25 uM for 48 hrs by FITC-PE analysis (reference value: 3.9 to 4%); type: functional; in short: as §5
[20] = Drug uptake in human KG-1a cell leukemic stem cells fraction assessed as intracellular accumulation at 1 uM treated for 1 hr by mass spectrometry analysis; type: ADME; in short: as §7
KG-1a [21] = experiment: Cytotoxicity against human KG-1a cells assessed as viable cells at 1 uM for 48 hrs by FITC-PE analysis (reference value: 3.9 to 4%); type: functional; in short: as §5
KG-1a [22] = experiment: Cytotoxicity against human KG-1a cells assessed as reduction in leukemic stem cells fraction up to 2.5 uM measured after 48 hrs by FACS assay; type: functional, cell-based; settings: dose microM <=2.5, time 48.0 hrs; in short: as §5

## C[C@H](NP(=O)(OC[C@H]1O[C@@H](n2cc(F)c(=O)[nH]c2=O)C[C@@H]1O)Oc1cccc2ccccc12)C(=O)OCc1ccccc1 (stereo in doubt; form 1) [FOSIFLOXURIDINE NAFALBENAMIDE]
MDA-MB-231; Homo sapiens, MDA-MB-231, 72 h
  CC50: 2800 nM
[1]; cryopreserved hepatocytes
  half-life at 1 µM: 34 min
SW-620 [2]; Homo sapiens, SW-620, 72 h
  CC50: 1840 nM
KG-1a [3]; 72 h
  LC50: 53 nM
HCT-116; Homo sapiens, HCT-116, 72 h
  CC50: 3100 nM
[4]; cryopreserved hepatocytes, read-out: Stability
  remaining at 1 h, 1 µM: 30%
[5]
  half-life: 582 min
HT-29 [6]; Homo sapiens, HT-29, 72 h
  CC50: 1700 nM
KG-1a [7]
  RatioLC50: 23

## C[C@H](NP(=O)(OC[C@H]1O[C@@H](n2cc(F)c(=O)[nH]c2=O)C[C@@H]1O)Oc1cccc2ccccc12)C(=O)OCc1ccccc1 (stereo in doubt; form 3)
KG-1a [8]
  Activity: Active

## C[C@H](NP(=O)(OC[C@H]1O[C@@H](n2cc(F)c(=O)[nH]c2=O)C[C@@H]1O)Oc1cccc2ccccc12)C(=O)OCc1ccccc1 (stereo in doubt; form 2)
KG-1a [8]
  Activity: Active

## C[C@H](N[P@@](=O)(OC[C@H]1O[C@@H](n2ccc(N)nc2=O)C(F)(F)[C@@H]1O)Oc1ccccc1)C(=O)OCc1ccccc1
MIA PaCa-2
  CC50: 190 nM
[9]
  Drug metabolism: Metabolite_Detected
BXPC-3
  CC50: 1290 nM
KG-1a [3]
  LC50: 250 nM
KG-1a [10]
  Activity: Active
HT-29 [6]; Homo sapiens, HT-29, 72 h
  CC50: 1000 nM
LNCaP
  CC50: 3400 nM
[11]
  Drug metabolism: Metabolite_Notdetected

## O=c1[nH]cc(F)c(=O)[nH]1 [FLUOROURACIL]
KG-1a [12]
  Activity: inactive
MDA-MB-231; Homo sapiens, MDA-MB-231, 72 h
  CC50: 12600 nM
SW-620 [2]; Homo sapiens, SW-620, 72 h
  CC50: 7980 nM
KG-1a [3]
  LC50: 1400 nM
HCT-116; Homo sapiens, HCT-116, 72 h
  CC50: 3700 nM
[5]
  half-life: 8 min
HT-29 [6]; Homo sapiens, HT-29, 72 h
  CC50: 5500 nM

## C[C@H](NP(=O)(OC[C@H]1O[C@@H](n2cc(F)c(=O)[nH]c2=O)C[C@@H]1O)Oc1cccc2ccccc12)C(=O)OCc1ccccc1 (stereo in doubt; form 3) [FOSIFLOXURIDINE NAFALBENAMIDE]
[13]
  Activity: 28%
SW-620 [14]
  RatioLC50: 4
MDA-MB-231; 72 h
  CC50: 2500 nM
[1]
  t1/2: 47 min
SW-620 [2]; 72 h
  CC50: 1460 nM
KG-1a [3]; 72 h
  LC50: 55 nM
HCT-116; 72 h
  CC50: 2600 nM
HT-29 [6]; 72 h
  CC50: 1500 nM

## C[C@H](NP(=O)(OC[C@H]1O[C@@H](n2cc(F)c(=O)[nH]c2=O)C[C@@H]1O)Oc1cccc2ccccc12)C(=O)OCc1ccccc1 (stereo in doubt; form 2) [FOSIFLOXURIDINE NAFALBENAMIDE]
HT-29 [15]
  RatioLC50: 13
MDA-MB-231; 72 h
  CC50: 3600 nM
[1]
  t1/2: 53 min
SW-620 [2]; 72 h
  CC50: 2370 nM
KG-1a [3]; 72 h
  LC50: 52 nM
HCT-116; 72 h
  CC50: 4300 nM
[4]; hepatocytes, 1 h, 1 µM
  Stability: 40%
[16]
  Drug metabolism: Metabolite_Detected
HT-29 [6]; 72 h
  CC50: 2100 nM

## C[C@H](NP(=O)(OC[C@H]1O[C@@H](n2ccc(N)nc2=O)C(F)(F)[C@@H]1O)Oc1ccccc1)C(=O)OCc1ccccc1 (some centres undefined) [FOSGEMCITABINE PALABENAMIDE]
KG-1a [17]
  Activity: 2.5%
MIA PaCa-2
  CC50: 100 nM
[18]
  Drug uptake: Active
BXPC-3
  CC50: 2290 nM
KG-1a [19]
  Activity: 2.7%
[20]
  Drug uptake: Active
KG-1a [3]
  LC50: 280 nM
[5]
  half-life: 498 min
KG-1a [21]
  Activity: 1.9%
HT-29 [6]; Homo sapiens, HT-29, 72 h
  CC50: 1300 nM
LNCaP
  CC50: 3100 nM

## Nc1ccn([C@@H]2O[C@H](CO)[C@@H](O)C2(F)F)c(=O)n1 [GEMCITABINE]
KG-1a [17]
  Activity: 3.9%
MIA PaCa-2
  CC50: 10 nM
BXPC-3
  CC50: 740 nM
KG-1a [19]
  Activity: 4.1%
KG-1a [22]
  Activity: inactive
KG-1a [3]
  LC50: 1800 nM
KG-1a [21]
  Activity: 3.8%
HT-29 [6]; Homo sapiens, HT-29, 72 h
  CC50: 700 nM
LNCaP
  CC50: 2800 nM

## C[C@H](N[P@](=O)(OC[C@H]1O[C@@H](n2ccc(N)nc2=O)C(F)(F)[C@@H]1O)Oc1ccccc1)C(=O)OCc1ccccc1
MIA PaCa-2
  CC50: 30 nM
BXPC-3
  CC50: 2440 nM
KG-1a [3]
  LC50: 310 nM
KG-1a [10]
  Activity: Active
HT-29 [6]; Homo sapiens, HT-29, 72 h
  CC50: 1500 nM
LNCaP
  CC50: 2600 nM
